Activity calls are given as the source filed them. The calls are words filed in the database; no cut-off is given here.
Experiments:
Hexokinase-4 [1] = molecular target: T1, Hexokinase-4 (Homo sapiens, UniProt P35557); assay: Activation of flag-tagged human recombinant liver glucokinase expressed in Escherichia coli by glucose-6-phosphate dehydrogenase coupled continuous spectrophotometric assay in presence of 2.5 mM glucose
T1 sequence (P35557 whole entry): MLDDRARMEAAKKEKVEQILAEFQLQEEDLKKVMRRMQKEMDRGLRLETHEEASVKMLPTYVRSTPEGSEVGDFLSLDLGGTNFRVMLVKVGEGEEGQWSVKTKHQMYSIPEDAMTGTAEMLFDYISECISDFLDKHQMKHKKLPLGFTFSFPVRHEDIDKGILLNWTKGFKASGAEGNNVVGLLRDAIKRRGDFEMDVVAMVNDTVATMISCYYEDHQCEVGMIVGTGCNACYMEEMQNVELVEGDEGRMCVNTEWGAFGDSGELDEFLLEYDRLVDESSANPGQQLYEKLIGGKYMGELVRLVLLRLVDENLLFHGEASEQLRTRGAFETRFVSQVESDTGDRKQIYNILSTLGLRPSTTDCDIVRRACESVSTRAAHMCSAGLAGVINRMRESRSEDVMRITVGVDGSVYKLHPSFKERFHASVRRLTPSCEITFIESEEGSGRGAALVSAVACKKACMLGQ

Hexokinase-4 [2] = molecular target: T1, Hexokinase-4; assay: Activation of flag-tagged human recombinant liver glucokinase expressed in Escherichia coli by glucose-6-phosphate dehydrogenase coupled continuous spectrophotometric assay in presence of 10 mM glucose
Mus musculus = assay: Glucose lowering effect in normal-fed ICR mouse assessed as decrease in plasma glucose AUC level at 30 mg/kg, po; type: functional, organism-based; parameters: dose 30 mg/kg
Summary of the method: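 Mice given a single oral dose in 0.5% methylcellulose vehicle. Blood glucose measured just before dosing and at 0.5, 1, 1.5, 2, 3 and 4 h after dosing.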

[3] = AUC (0 to infinity) in Sprague-Dawley rat at 1 mg/kg, iv; type: ADME, organism-based; parameters: time infinity, dose 1 mg/kg, route intravenous; conditions: plasma
[4] = Total clearance in Sprague-Dawley rat at 1 mg/kg, iv; type: ADME, organism-based; parameters: dose 1 mg/kg, route intravenous; conditions: in vivo
[5] = Half life in Sprague-Dawley rat at 1 mg/kg, iv; type: ADME, organism-based; parameters: dose 1 mg/kg, route intravenous; conditions: in vivo
[6] = Volume of distribution at steady state in Sprague-Dawley rat at 1 mg/kg, iv; type: ADME, organism-based; parameters: dose 1 mg/kg, route intravenous; conditions: in vivo, read-out: Vdss
[7] = AUC (0 to infinity) in Sprague-Dawley rat at 3 mg/kg, po; type: ADME, organism-based; parameters: time infinity, dose 3 mg/kg, route oral; conditions: plasma
[8] = Cmax in Sprague-Dawley rat at 3 mg/kg, po; type: ADME, organism-based; parameters: dose 3 mg/kg, route oral; conditions: in vivo
[9] = Tmax in Sprague-Dawley rat at 3 mg/kg, po; type: ADME, organism-based; parameters: dose 3 mg/kg, route oral; conditions: in vivo
[10] = Oral bioavailability in Sprague-Dawley rat at 3 mg/kg; type: ADME, organism-based; conditions: in vivo
Rattus norvegicus = assay: Glucose lowering effect in overnight-fasted po dosed Wistar rat assessed as decrease in glucose AUC level administered 30 mins before oral glucose challenge by OGTT; type: functional, organism-based
Summary of the method: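 Rats dosed orally in 0.5% methylcellulose vehicle, then given an oral glucose challenge (2 g/kg) 30 min later. Plasma glucose measured just before and after the challenge. Glucose AUC used as read-out.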

SMILES	EC50 (Hexokinase-4 [1]) [µM]	EC50 (Hexokinase-4 [2]) [µM]	further results
Cc1csc(NC(=O)c2cccc(Oc3ccccc3C)c2)n1	3.2	0.82	–
Cc1csc(NC(=O)c2cc(Oc3ccccc3)cc(Oc3ccccc3S(C)(=O)=O)c2)n1	1.1	0.61	–
Cc1csc(NC(=O)c2cccc(Oc3ccccc3F)c2)n1	2.4	0.45	–
Cc1csc(NC(=O)c2cccc(Oc3ccc(S(C)(=O)=O)cc3)c2)n1	29	3.4	–
CCOc1cc(Oc2ccccc2S(C)(=O)=O)cc(C(=O)Nc2nc(C)cs2)c1	2.4	2.1	–
Cc1ccc(Oc2cccc(C(=O)Nc3nc(C)cs3)c2)cc1	5.9	6.4	–
Cc1csc(NC(=O)c2cccc(Oc3ccccc3S(C)(=O)=O)c2)n1	5.5	1.1	–
CCOc1ccccc1Oc1cccc(C(=O)Nc2nc(C)cs2)c1	5.4	1.9	–
Cc1csc(NC(=O)c2cc(Oc3cccc(S(C)(=O)=O)c3)cc(OC(C)C)c2)n1	1.1	0.09	–
Cc1csc(NC(=O)c2cc(Oc3ccccc3)cc(Oc3cccc(S(C)(=O)=O)c3)c2)n1	1.1	0.94	–
Cc1csc(NC(=O)c2cc(Oc3ccccc3)cc(Oc3ccc(S(C)(=O)=O)cc3)c2)n1	0.42	0.35	–

Now from value to molecule, other results behind:

EC50 (Hexokinase-4 [1]) [µM]	EC50 (Hexokinase-4 [2]) [µM]	SMILES	further results
> 30	> 30	Cc1csc(NC(=O)c2cc(Oc3ccccc3S(C)(=O)=O)ccc2OC(C)C)n1	–
18	1.1	Cc1csc(NC(=O)c2cccc(Oc3cccc(S(C)(=O)=O)c3)c2)n1	–
11	1.9	COc1cc(Oc2ccccc2S(C)(=O)=O)cc(C(=O)Nc2nc(C)cs2)c1	–
21	4.2	Cc1csc(NC(=O)c2cccc(Oc3ccc(F)cc3)c2)n1	–
2.2	0.49	COc1ccccc1Oc1cccc(C(=O)Nc2nc(C)cs2)c1	–
2.1	0.44	Cc1csc(NC(=O)c2cc(Oc3ccccc3S(C)(=O)=O)cc(OC(C)C)c2)n1	–
0.33	0.13	Cc1csc(NC(=O)c2cc(Oc3ccc(S(C)(=O)=O)cc3)cc(OC(C)C)c2)n1	Activity (Mus musculus): Active; AUC(0-inf) [3]: 9.7 µM·h; clearance [4]: 0.246 L/h/kg; half-life [5]: 1.1 h; Vd [6]: 0.4 L/kg; AUC(0-inf) [7]: 12 µM·h; Cmax [8]: 2.9 µM; Tmax [9]: 1 h; bioavailability [10]: 40%; Activity (Rattus norvegicus): Dose-dependent effect
> 30	> 30	Cc1csc(NC(=O)c2cc(Oc3ccccc3S(C)(=O)=O)ccc2Oc2ccccc2)n1	–
19	0.8	Cc1csc(NC(=O)c2cccc(Oc3ccccc3)c2)n1	–
8.2	2.3	Cc1cccc(Oc2cccc(C(=O)Nc3nc(C)cs3)c2)c1	–
6.3	2.2	Cc1csc(NC(=O)c2cccc(Oc3cccc(F)c3)c2)n1	–

Source: ChEMBL document CHEMBL1153380, “Discovery of potent and orally active 3-alkoxy-5-phenoxy-N-thiazolyl benzamides as novel allosteric glucokinase activators” (Bioorg Med Chem, 2009)
